Activity data for one compound are collected here from ChEMBL document CHEMBL3232764, “Influence of the adamantyl moiety on the activity of biphenylacrylohydroxamic acid-based HDAC inhibitors” (Eur J Med Chem, 2014).

Common to all, as to format: functional
Experiment [1] can be described thus: Cell cycle arrest in human IGROV1 cells assessed as accumulation at G2/M phase at IC80 after 24 hrs by propidium iodide staining-based flow cytometry (reference value: 13.21%). Particulars: IGROV-1. An outline of the steps:
(§1)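 Cell-cycle distribution in IGROV-1 cells read by flow cytometry of propidium iodide–stained cells.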

For experiment [2], the system named is IGROV-1. The experiment is described as follows: Cell cycle arrest in human IGROV1 cells assessed as accumulation at S phase at IC80 after 24 hrs by propidium iodide staining-based flow cytometry (reference value: 36.81%). The method in brief:
as §1
(Flow cytometry measures light scatter and fluorescence of single cells or particles in a stream.)

Experiment [3] concerns IGROV-1. The experiment is described as follows: Cell cycle arrest in human IGROV1 cells assessed as accumulation at G1 phase at IC80 after 24 hrs by propidium iodide staining-based flow cytometry (reference value: 49.98%). An outline of the steps: as §1

`COc1ccc(-c2ccc(/C=C/C=C/C(=O)NO)cc2)cc1C12CC3CC(CC(C3)C1)C2`: the Activity in experiment [1] is 7.46%; in the experiment on IGROV-1 [2] it was 22.18%; with IGROV-1 [3], 70.35%.
